In the library only some 1.9% were active in any assay of this set; here they are far more common.
LEDGF integ inh – blocks HIV-1 LEDGF/p75-dependent DNA integration. TR-FRET IN-LEDGF/p75 DNA integration, Eu/Cy5. AID 743269. inhibition, % at 3.7 µM. 370,000 tested, 0.64% active;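 active = inhibition above the screen-wide mean plus 3 SD, cut at about 13% in these data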;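 also: signal is the Cy5 over europium emission ratio at 671 and 618 nm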
UHRF1 MBD2 ctr – UHRF1 methyl-DNA binding inhibition | AID 687016 | 370,000 tested, 0.75% active | inhibition, % at 4.4 µM | UHRF1 binding to methylated oligo, TR-FRET;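 also: UHRF1 SRA domain binding a hemimethylated CpG hairpin DNA probe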
Target sequence (Q96T88 whole entry, looked up, the tested form may be a part): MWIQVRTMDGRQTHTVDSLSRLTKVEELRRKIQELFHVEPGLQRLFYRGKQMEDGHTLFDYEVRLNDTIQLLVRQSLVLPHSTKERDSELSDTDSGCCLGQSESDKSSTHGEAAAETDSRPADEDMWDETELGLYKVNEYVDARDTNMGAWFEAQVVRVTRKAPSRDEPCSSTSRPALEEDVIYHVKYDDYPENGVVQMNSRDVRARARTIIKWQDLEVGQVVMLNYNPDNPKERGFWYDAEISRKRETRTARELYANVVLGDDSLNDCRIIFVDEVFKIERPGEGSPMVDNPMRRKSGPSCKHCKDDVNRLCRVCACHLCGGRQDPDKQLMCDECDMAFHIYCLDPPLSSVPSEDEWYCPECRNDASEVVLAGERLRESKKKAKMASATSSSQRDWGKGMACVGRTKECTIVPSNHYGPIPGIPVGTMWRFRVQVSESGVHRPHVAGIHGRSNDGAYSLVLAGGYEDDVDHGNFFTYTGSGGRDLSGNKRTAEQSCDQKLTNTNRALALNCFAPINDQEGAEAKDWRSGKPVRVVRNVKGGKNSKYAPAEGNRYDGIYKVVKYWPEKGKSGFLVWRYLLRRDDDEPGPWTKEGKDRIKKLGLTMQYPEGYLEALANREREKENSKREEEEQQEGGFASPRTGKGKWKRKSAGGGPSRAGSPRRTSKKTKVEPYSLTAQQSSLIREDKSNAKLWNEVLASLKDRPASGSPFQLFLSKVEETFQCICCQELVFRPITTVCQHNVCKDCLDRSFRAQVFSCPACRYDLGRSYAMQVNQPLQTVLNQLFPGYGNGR
Rin1 Abl inh – blocks binding of human Rin1 to Abl; AID 588664; P00519+Q13671; 360,000 tested, 0.4% active; TR-FRET Rin1/Abl binding, biochemical; inhibition, % at 7.35 µM; in the data active = inhibition above about 5%, passing the limit was not always enough
MBD2 DNA inh – inhibitors of human MBD2 binding to methylated oligonucleotide; Q9UBB5; TR-FRET; inhibition, % at 4.4 µM; 370,000 tested, 0.31% active; AID 686964; in the data active = inhibition above about 13%
TDP2 inh – TDP2 (human) inhibition, absorbance primary screen | recombinant TDP2, T5PNP hydrolysis, p-nitrophenol absorbance 415 nm | inhibition, % at 12.8 µM | 370,000 tested, 0.34% active | AID 720702;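 active = inhibition above the mean of all tested compounds plus 3 SD, set per campaign, cut at about 25% in these data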
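Evaluation: % inhibition relative to enzyme-containing and enzyme-free wells. Material: recombinant human TDP2. Benchmarks: enzyme-free and DMSO wells. Timing: enzyme reaction with compound for 2 h at 37 °C. Compound dosing: 12.8 µM only. Measured by: p-Nitrophenol epi absorbance. Reagent: T5PNP substrate at 5 mM, a TopII-DNA adduct mimic. Replication: single well per compound.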
UHRF1 DNA bind – inhibits human UHRF1 binding to methylated oligonucleotide, MBD2 counter-screen. shares compounds with MBD2 DNA inh. TR-FRET. inhibition, % at 4.4 µM. 1,000 tested, 25% active. AID 720530;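 also: UHRF1 SRA domain binding a labeled hemimethylated CpG hairpin DNA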
MBD2 DBD conf – confirmation of human MBD2-DBD methylated oligonucleotide binding inhibitors. shares compounds with MBD2 DNA inh. 1,000 tested, 26% active. AID 720531. TR-FRET MBD2-DBD binding to methylated oligonucleotide. inhibition, % at 4.4 µM; in the data active = inhibition above about 14%
Hits are given with their value; n = inactive; x = not tested or not shown. Rule as the data show it, unless noted: active = inhibition above about 21%; inactive = the rest.

SMILES | LEDGF integ inh | UHRF1 MBD2 ctr | Rin1 Abl inh | MBD2 DNA inh | TDP2 inh | UHRF1 DNA bind | MBD2 DBD conf
CCCCNC(=O)C1CCN(Cc2ccc(OCc3ccccc3)cc2)CC1 | n | n | n | n | n | x | x
CCCCCn1nnnc1C1(C)CCCCC(=O)N1Cc1ccco1 (configuration not stated) | n | n | x | n | n | x | x
COc1cc2c(cc1NC(=O)CSc1nnc(-c3cnccn3)n1-c1ccc(C)cc1)oc1ccccc12 | n | n | x | n | n | x | x
CC(C)(C)CC(=O)NC(=S)Nc1ccccc1C(F)(F)F | n | 23 | n | 16 | n | n | n
CCN(c1ccccc1)S(=O)(=O)c1cccc(C(=O)NCC2(N(C)C)CCCCC2)c1 | n | n | n | 23 | n | n | n
COc1cc2cc(CCCOC(=O)c3ccc(C(F)(F)F)cc3)oc(=O)c2cc1OC | n | n | n | 20 | n | n | n
O=S1(=O)c2ccc(N3CCC[C@@H]3CO)cc2OCCCN1C1CC1 | n | n | x | n | n | x | x
N=C1C(c2nc3ccccc3s2)=C(O)CN1NC(=O)c1c[nH]c2ccccc12 | n | n | n | 15 | n | n | 22
CC(=O)Nc1c2c(nn1-c1ccc(C)cc1)CS(=O)(=O)C2 | n | n | n | 70 | n | n | n
COc1ccc(OC)c(NC(=O)COC(=O)c2cc3c(s2)CCC3)c1 | n | 47 | n | 19 | n | 40 | 35
COc1cccc(C(=O)NC2CC3CCCC(C2)N3CC(=O)Nc2ccccc2)c1 (configuration not stated) | n | n | n | 13 | n | n | n
CCOC(=O)C1=NN(C(C)=O)C2(CC(=O)N(c3cccc(C)c3)C2=O)C1 (configuration not stated) | n | n | n | 19 | n | n | n
Cn1c(CC(=O)Nc2ccccc2)n[nH]c1=S | n | n | n | n | n | x | x
CN(C)CC(=O)N[C@H]1C[C@@H]2O[C@H](CO)CC[C@@H]2O[C@@H]1CCc1ccc(-c2ccc(F)cc2)cc1 | n | n | x | n | n | x | x
Cc1c(C(N)=O)cc([N+](=O)[O-])cc1[N+](=O)[O-] | n | 23 | n | 17 | n | n | n
CCOc1ccc(C(=O)N2CCN(CC(=O)N3CCCC3)CC2)cc1OCC | n | 22 | n | 16 | n | n | n
CC(O)(c1ccccc1)c1nc(-c2cccc(C(=O)O)c2)cs1 (configuration not stated) | n | n | n | n | n | x | x
COc1ccc(NC(=S)Nc2ncccc2C)cc1OC | n | n | n | n | n | x | x
CCC(c1ccc(OC)cc1)c1cn(C)c2ccccc12 (configuration not stated) | n | n | x | n | n | x | x
Cc1onc(-c2ccccc2Cl)c1C(=O)N1CCC(Cc2ccccc2)CC1 | n | 29 | n | 16 | n | n | n
Cc1cccc(Cn2cc(CN3CC(N(C)CCCOC(=O)c4cc5ccccc5o4)CS3(=O)=O)nn2)c1 (configuration not stated) | n | n | x | n | n | x | x
NNC(=O)Cn1c2ccccc2c2ccccc21 | n | n | n | 14 | n | n | n
c1ccc(CN2CCC(Nc3ncnc4sccc34)CC2)cc1 | n | n | n | n | n | x | x
COc1ccc(Cc2nnc(NC(=O)CS(=O)(=O)c3ccc(C)cc3)s2)cc1OC | n | n | n | 22 | n | n | n
O=C(CSc1cccc[n+]1[O-])Nc1cc([N+](=O)[O-])ccc1Cl | n | n | n | 13 | n | n | n
SMILES | LEDGF integ inh | UHRF1 MBD2 ctr | Rin1 Abl inh | MBD2 DNA inh | TDP2 inh | UHRF1 DNA bind | MBD2 DBD conf
CCCOc1ccc(N2C(=O)CC(N(Cc3ccco3)C(=O)CCC(=O)O)C2=O)cc1 (configuration not stated) | n | n | n | 16 | n | n | n
COc1ccc2c(c1)N=C(c1[nH]c3ccccc3c1CCN1C(=O)c3ccccc3C1=O)[C@]2(O)CCN1C(=O)c2ccccc2C1=O | n | n | x | n | n | x | x
O=C(CSc1nnc(-c2ccc(Cl)cc2)n1-c1ccccc1)NN=Cc1c[nH]c2ccccc12 | n | n | x | n | n | x | x
Cc1ccc(C)c(S(=O)(=O)N2CCCOC2CNC(=O)C(=O)NCCc2ccco2)c1 (configuration not stated) | n | n | n | 15 | n | n | n
O=C(COC(=O)CCCNC(=O)c1ccc(Cl)cc1)Nc1ccc(Br)cc1 | n | 23 | n | 13 | n | n | n
COC(=O)[C@]12C[C@H](CC(=O)NCc3ccc(OC)c(OC)c3)C(=O)N(Cc3ccc(Cl)cc3Cl)C1=C[C@H](C(C)C)O[C@@H]2C1CC1 | n | n | x | n | n | x | x
CC1=CC(c2ccccc2)n2nc(N3C(=O)c4ccccc4C3=O)nc2N1 (configuration not stated) | n | n | n | n | n | x | x
Cc1csc(NC(=O)c2ccc(COc3cccc(F)c3)o2)n1 | n | n | x | n | n | x | x
C#CCNC(=O)C[C@H]1C[C@@]2(C(=O)OC)C(=C[C@H](C3CCCC3)O[C@@H]2C)N(CCC2=CCCCC2)C1=O | n | n | x | n | n | x | x
O=C1CCC[C@H]2C[C@H](NCc3ccc(Cl)c(C(F)(F)F)c3)CC[C@]23CCCN13 | n | n | x | n | n | x | x
CC(Sc1nnc(CN2CCCC2)n1Cc1ccccc1)C(=O)Nc1ccccc1 (configuration not stated) | n | n | n | 34 | n | n | n
COc1ccc(-n2c(COc3ccc(Cl)cc3)nnc2SCC(=O)c2ccc(-c3ccccc3)cc2)cc1 | n | n | x | n | n | x | x
CCOC(=O)N1CCN(C(=O)C[C@@H]2C[C@@]3(C(=O)OCC)CCCC=C3N(CCC3=CCCCC3)C2=O)CC1 | n | n | x | 20 | n | n | n
O=C(COc1ccccc1C(=O)NCc1ccccc1)Nc1ccc(I)cc1 | n | n | x | n | n | x | x
COc1ccc(NC(=O)c2noc3c2CCC3)cc1 | n | 31 | n | 13 | n | n | n
O=Cc1ccc(O)cc1O | n | n | n | n | n | x | x
O=C(/C=C/c1cccc(Cl)c1)NNC(=O)c1ccncc1 | n | n | n | 14 | n | n | n
COc1ccc(S[C@]2(C(=O)N3CCN(c4ncccn4)CC3)CC(=O)N[C@@H]2c2ccc(OC)cc2)cc1 | n | n | x | n | n | x | x
COc1ccc(C(=O)N(CC(=O)NC(C)(C)C)c2ccc3c(c2)OCCO3)cc1OC | n | n | n | 16 | n | n | n
Cc1nccn1-c1ccc(C=O)cc1 | n | n | n | 40 | n | n | n
